Measurements from ChEMBL document CHEMBL4477186, “Structurally Diverse Metabolites from the Soft Coral Sinularia verruca Collected in the South China Sea” (J Nat Prod, 2016).
Active and inactive are the calls of the source. The calls are words filed in the database; no cut-off is given here.

Tests used:
Peritoneal macrophage [1] = experiment: Antiinflammatory activity against C57BL6J mouse peritoneal macrophages assessed as inhibition of LPS-induced NO production incubated for 1 hr followed by stimulation with LPS for 24 hrs by Griess assay; assay type: functional, cell-based
Procedure, shortened: (§1)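 Mouse peritoneal macrophages stimulated with lipopolysaccharide; nitric oxide production measured following an earlier protocol. Test compounds taken from 30 mM DMSO stocks and diluted to 1–30 μM final. Dexamethasone in DMSO served as positive control.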

CEM-SS = experiment: Cytotoxicity against human CEM-SS cells assessed as growth inhibition after 6 days by XTT assay; assay type: cell-based; settings: 144 h
Procedure, shortened: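 Uninfected CEM-SS cells (1 × 10⁴ per well, duplicate wells) grown alongside the infected cultures in phenol red-free RPMI 1640 with 5% FBS, gentamicin and 2 mM L-glutamine. Compounds diluted from DMSO into medium. Incubation 6 days at 37 °C under 5% CO₂; growth estimated by XTT read-out; IC50 derived.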

[2] = test system: Human immunodeficiency virus 1; experiment: Antiviral activity against HIV1 infected in human CEM-SS cells assessed as inhibition of virus-induced cytopathic effect after 6 days by XTT assay; assay type: functional, organism-based; settings: for EC50: Human immunodeficiency virus 1, CEM-SS, 144 h
Procedure, shortened: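 NCI XTT-tetrazolium primary anti-HIV screen. CEM-SS cells kept in phenol red-free RPMI 1640 with 5% FBS, gentamicin and 2 mM L-glutamine; 1 × 10⁴ cells per well infected with HIV-1 RF (Haitian variant) at MOI 0.6. Compounds predissolved in DMSO, diluted in medium; AZT positive control. Quadruplicate infected wells, 6 days, 37 °C, 5% CO₂; cell growth by XTT; EC50 and maximal protection derived.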

Peritoneal macrophage [3] = experiment: Antiinflammatory activity against C57BL6J mouse peritoneal macrophages assessed as inhibition of LPS-induced NO production at 30 uM incubated for 1 hr followed by stimulation with LPS for 24 hrs by Griess assay; assay type: functional; procedure, shortened: as §1

| SMILES | IC50 (Peritoneal macrophage [1]) | IC50 (CEM-SS) | %max [2] | EC50 [2] | inhibition at 30 µM (Peritoneal macrophage [3]) | inhibition [2] |
| --- | --- | --- | --- | --- | --- | --- |
| CCCCC[C@@]1(O)C(C)=C(C)C(=O)[C@H]1CO (relative stereo) | 28 µM | 79 µM | 86% | 34 µM | – | – |
| CCCCC[C@@]1(O)C(C)=C(C)C(=O)[C@H]1COCC (relative stereo) | 26 µM | 66 µM | 75% | 30 µM | – | – |
| COC(=O)C(C)CCCC(C)(O)CCC1=C(C)C(=O)C(C)=C(C)C1=O (stereo not given) | – | – | – | – | < 50% | inactive |
| CCOC(=O)C1=CN2CC[C@]3(O)c4ccccc4N([C@H]1C)[C@H]23 | – | – | – | – | < 50% | inactive |
| CCO[C@@]1(CCCCCCCCCCCCC(=O)O)OC(=O)C(C)=C1C | – | – | – | – | < 50% | inactive |
| COC(=O)C(C)CCCC1(C)CCc2c(C)c(O)c(C)c(C)c2O1 (stereo not given) | – | – | – | – | < 50% | inactive |
| CCCC[C@@H]1C(=O)C(C)=C(C)[C@]1(O)CCC(=O)OCC | 24 µM | – | – | – | – | inactive |
| C/C1=C/C2=C(CC(C)(C)C2)[C@H](C)CC[C@@H]1O | – | – | – | – | < 50% | inactive |
| CC1=C[C@@]2(C=C(C)[C@@H]3CC[C@@]4(C)Oc5cc(C)c(O)cc5[C@@H]2[C@@H]34)OC1=O | – | – | – | – | < 50% | inactive |
| CCOC(=O)CC[C@]1(O)OC(=O)C(C)=C1C | – | – | – | – | < 50% | inactive |
| C/C(=C\CC[C@]1(C)C=Cc2cc(O)c(C)cc2O1)Cc1cc(C)co1 [CAPILLOBENZOPYRANOL] | – | – | – | – | < 50% | inactive |
| C[C@@H]1CC[C@]2(O)O[C@]13CC(C)(C)CC3=C[C@@]2(C)O | – | – | – | – | < 50% | inactive |
| CCCCC[C@]1(O)OC(=O)C(C)=C1C | – | – | – | – | < 50% | inactive |
| CCCC[C@@H]1C(=O)C(C)=C(C)[C@]12CCC(=O)O2 | – | – | – | – | < 50% | inactive |
| CCOC(=O)CCCCCCCCCCCC[C@]1(O)OC(=O)C(C)=C1C | – | – | – | – | < 50% | inactive |
| C=C1C(=O)C(C)=C(C)[C@@]1(O)CCCCC | – | 6.3 µM | 52% | 5.8 µM | < 50% | – |
| CC(=O)CC/C=C(/C)C[C@@H]1CC(C)(C)CC1=O | – | – | – | – | < 50% | inactive |
